Only some compounds are listed: those with a hit (about 2.9% of all), similar ones and a draw of the others.
5HT1E antag: antagonists of human 5-HT1E serotonin receptor | 0.99% of 65,000 active | inhibition, % at 6 µM | CHO 5-HT1E Ga15 NFAT-bla reporter, FRET, antagonist | P28566;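 active = inhibition above a set limit, the mean inhibition across every tested compound plus 3 SD, cut at about 29% in these data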;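 also: signal is the 460 over 535 nm emission ratio of beta-lactamase substrate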
Target sequence (P28566 whole entry, looked up): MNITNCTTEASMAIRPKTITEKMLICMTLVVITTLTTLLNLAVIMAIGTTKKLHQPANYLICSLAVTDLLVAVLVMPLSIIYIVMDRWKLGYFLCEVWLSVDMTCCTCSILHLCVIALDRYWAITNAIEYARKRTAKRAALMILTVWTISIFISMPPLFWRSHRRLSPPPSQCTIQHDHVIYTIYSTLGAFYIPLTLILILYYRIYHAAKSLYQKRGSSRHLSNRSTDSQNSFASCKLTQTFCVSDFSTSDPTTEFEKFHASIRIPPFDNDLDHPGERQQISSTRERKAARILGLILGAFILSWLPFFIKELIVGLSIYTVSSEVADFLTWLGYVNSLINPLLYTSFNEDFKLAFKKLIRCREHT
HTR1E agonist: activates the human 5-HT1E serotonin receptor; P28566; CHO 5-HT1E Ga15 NFAT-bla reporter, FRET; 0% DMSO wells, 100% control agonist wells; activation, % at 6 µM; 0.69% of 65,000 active;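 active = activation above a set limit, the screen-wide mean activation plus 3 SD, cut at about 8.5% in these data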
HTR1A agonist: 5-HT1a (human) receptor agonism | P08908 | CHO 5-HT1a Ga15 NFAT-bla reporter, FRET ratio; 0% basal, 100% maximal reference agonist | activation, % at 10 µM | 0.56% of 65,000 active;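 active = activation above the screen-wide mean activation plus 3 SD, cut at about 19% in these data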
S1P1 ag pot: S1P1 (human) agonism or agonism potentiation; S1P1 CRE-bla cells, forskolin, beta-lactamase FRET, potentiator mode; S1P1 agonist co-added at EC20, 2 nM; 100% = saturating reference agonist, 0% = basal; AID 449; activation, % at 9.5 µM; P21453; 0.57% of 56,000 active;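 active = activation above a cutoff set at the mean activation of all tested compounds plus 3 SD, cut at about 54% in these data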;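 also: forskolin at 4 µM as EC80 and the EC20 agonist is SEW2871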
5HT1a antag: antagonists of human 5-HT1a serotonin receptor; P08908; 0.68% of 62,000 active; AID 612; CHO 5-HT1a Ga15 NFAT-bla reporter, antagonist mode; inhibition, % at 10 µM;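 active = inhibition above the mean of all tested compounds plus 3 SD, cut at about 43% in these data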;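 also: receptor stimulated by 5-CT agonist at 100 nM near EC80; beta-lactamase reporter measured by ratiometric fluorescence of a cleavable substrate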
S1P3 agonist: activates the human S1P3 receptor; Q99500; S1P3 NFAT-BLA reporter cells, agonism, FRET ratio; relative to 1 µM S1P, basal subtracted; activation, % at 4.5 µM; 0.1% of 60,000 active; AID 373;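 active = activation above the screen-wide mean plus 3 SD, cut at about 4.5% in these data, passing the limit was not always enough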
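material = human S1P3 NFAT-BLA reporter CHO cells | schedule = 4 h compound at 37 °C, 2 h substrate at RT | measured by = fluorescent BLA substrate, ex 405 nm, em 460/535 nm ratio | controls = 1 µM S1P reference | replication = primary once, confirmation triplicate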
A number is an active result; . = inactive; / = not tested or not shown.

SMILES | 5HT1E antag | HTR1E agonist | HTR1A agonist | S1P1 ag pot | 5HT1a antag | S1P3 agonist
COCCN1Cc2cccc(C(=O)NCc3ccccn3)c2C1=O | . | . | . | . | . | .
Cc1cc(C#N)c(C)n1-c1cc(C(F)(F)F)ccc1N1CCOCC1 | . | . | . | . | 43 | .
CCC(c1nnnn1C(C)(C)C)N1CCN(c2cc(Cl)ccc2C)CC1 (stereo not given) | . | . | . | . | 44 | .
O=c1nc(C(F)(F)F)nc2ccccn12 | . | . | 21 | / | . | .
Cc1cc(NS(=O)(=O)c2ccc(N)cc2)no1 | . | . | . | . | / | .
Cc1cc(C2=CC(C)(c3cc(C)oc3C)Nc3nc(C(F)(F)F)nn32)c(C)o1 (stereo not given) | . | . | . | . | 59.8 | .
O=c1c2c3n(c(=O)nc2[nH]n1-c1ccccc1)CCCCC3 | . | . | . | . | . | .
CC(=O)OC(C(=O)NC1CCCCC1)c1ccc(C)cc1 (stereo not given) | . | 32 | . | . | . | .
COc1ccccc1N1CCN(Cc2cccc(OC)c2OC)CC1 | . | . | . | . | . | .
OC(COc1c(F)cc(Br)cc1F)CN1CCN(c2ccc(F)cc2)CC1 (stereo not given) | . | . | . | . | 63 | .
CCn1c(SCC(=O)Nc2nccs2)nnc1-c1cc2cccc(OC)c2o1 | . | 11 | . | . | . | .
CCN(CC)C(=O)Sc1cccc2cccnc12 | . | . | . | . | . | .
N=c1c2c(-c3ccccc3)c(-c3ccccc3)n(Cc3ccccc3)c2ncn1CCCn1ccnc1 | . | . | . | . | / | .
CC(=O)N1CCc2cc(S(=O)(=O)CCC(=O)N3CCN(C(=O)c4ccco4)CC3)ccc21 | 31 | . | . | . | . | .
C=CCn1c(=O)c(C#N)cc2c(=O)n3ccccc3nc21 | . | 16.1 | 42.8 | . | . | 5.2
Cc1cc2nnc(SCC(=O)NCc3ccco3)n2c2ccccc12 | . | . | . | . | . | .
CCCCC(CC)Cn1c2nc3ccccc3nc2c2c(=N)oc(C)nc21 (stereo not given) | . | . | . | / | . | /
COc1ccc(S(=O)(=O)N2CCCC(C(=O)NCc3ccccn3)C2)cc1 (stereo not given) | . | . | . | . | . | .
COc1ccc(S(=O)(=O)N2CCC(n3cnc4cc(C(F)(F)F)ccc43)CC2)cc1 | . | 21.7 | . | . | . | .
COc1cc(-c2nnc3n2N=C(c2ccccc2)CS3)cc(OC)c1OC | 51 | . | . | . | . | .
C=CCNc1nc2c(c(=O)[nH]c(=O)n2C)n1Cc1cccc(C)c1 | . | . | . | . | . | .
Nc1cnn(C2CCCO2)c(=O)n1 (stereo not given) | . | . | . | . | . | .
O=C(CSc1nnc(-c2ccccn2)n1Cc1ccccc1)Nc1ccc2c(c1)OCO2 | . | . | . | . | . | .
O=C(CN1CCC(n2nnc3cc(F)ccc32)CC1)Nc1ccccc1N1CCOCC1 | . | . | . | . | . | .
CCCn1c(=NC(=O)c2ccco2)c(C(=O)OCC)cc2c(=O)n3ccccc3nc21 | . | . | . | / | . | .
SMILES | 5HT1E antag | HTR1E agonist | HTR1A agonist | S1P1 ag pot | 5HT1a antag | S1P3 agonist
Cc1cccc(-n2c(SCC(=O)Nc3nonc3C)nnc2-c2ccoc2C)c1 | . | . | 34.5 | . | . | .
Cc1c(C(=O)OCCOC(C)C)[nH]c2c1C(=O)CC(c1ccco1)C2 (stereo not given) | 81 | . | . | . | 63 | .
COc1cccc(C2NC(=O)NC(C)=C2C(=O)OCCSC)c1OC (stereo not given) | . | . | . | . | . | .
Cc1cc(C)cc(N(CC(=O)NCc2cccnc2)S(C)(=O)=O)c1 | . | 17 | . | . | . | .
NC(=O)c1cc2ccc(O)cc2oc1=NCc1ccccc1 | . | 25.8 | 85.9 | . | . | .
N[C@@H](Cc1ccc(O)c(I)c1)C(=O)O | . | . | . | . | / | .
Cc1cc(C)n(-c2nncn2NC(=O)c2ccc(Cl)cc2O)n1 | . | . | . | . | . | .
CC1(C)NC(=O)N(CC(O)Cn2nnc3ccccc32)C1=O (stereo not given) | . | . | . | . | / | .
COc1ccc(N2CCN(c3ncnc4c3cnn4-c3ccc(C)cc3C)CC2)cc1 | . | . | . | . | . | .
O=C1CSC(c2ccccc2F)N1c1cc(Cl)ccc1O (stereo not given) | 30 | . | . | . | . | .
Cc1cc(C(=O)CSc2nnc(-c3ccco3)o2)c(C)n1Cc1ccco1 | . | . | . | . | . | .
N=c1c(C(=O)NCc2ccco2)cc2c(=O)n3ccccc3nc2n1Cc1ccc(Cl)cc1 | . | . | 27 | . | . | 4.8
CC(=O)Oc1ccc(N2C(=O)C3C(C2=O)C2(C)C=CC3(C)O2)cc1 (stereo not given) | 64 | . | . | 135 | 85 | .
Cc1nc(N2CCN(C)CC2)c2c(C)c(C(=O)Nc3ccc(F)cc3)sc2n1 | . | 20 | . | / | . | /
C#CCNc1nc(C)nc2c1nnn2Cc1ccccc1F | . | . | . | . | . | .
COc1ccc(-n2c(/C=C(\C)O)nc(=O)c3c(C)cc(C)nc32)cc1 | . | . | . | . | . | .
CCCCn1c(=O)[nH]c(=O)c2c1nc(-c1ccncc1)n2CCOC | . | . | 269.9 | . | . | .
O=C1CCCc2nn(-c3ccccc3)c(-c3ccncc3)c21 | . | . | . | . | . | .
CC(C)(C)SCCNC(=O)c1ccc(NS(C)(=O)=O)cc1 | . | . | . | . | . | .
c1ccc(CC2CCN(c3nnnn3-c3ccccc3)CC2)cc1 | 32 | . | . | . | . | .
CCOC(=O)CSc1nc(N)c(C(=O)Nc2ccc(N(C)C)cc2)s1 | . | . | . | . | / | .
C1COC(NC(C2CC2)C2CC2)=N1 | . | . | . | . | / | .
Cc1cccc(N2CCN(C(=O)COc3cc(=O)n(C)c4ccccc34)CC2)c1C | . | 13 | . | . | . | .
Clc1ccc(Cc2noc(-c3cccs3)n2)cc1 | . | . | . | / | . | .
COc1cccc(CN(Cc2ccco2)C(c2ccc(F)cc2)c2nnnn2C(C)(C)C)c1 (stereo not given) | . | . | . | . | 46 | .
Cc1csc(NC(=O)C(Cc2ccccc2)n2cccc2)n1 (stereo not given) | . | . | . | 81.2 | . | .
O=C(Cn1cccc1C(=O)c1ccccc1)NCc1cccs1 | . | 29 | . | . | . | .
N#CCSc1nnc(-c2ccccc2)c(-c2ccccc2)n1 | . | . | . | . | . | 6.3
